≈ marks a conversion by molar mass, not a printed value.
How the values were obtained:
[1] = test system: Human immunodeficiency virus 1; experiment: Antiviral activity against R5 tropic Human immunodeficiency virus 1 subtype B-ADA5 infected in human TZM-bl cells assessed as inhibition of virus-induced cytopathic effect after 2 days by luciferase assay; type: functional, organism-based; conditions: Human immunodeficiency virus 1, subtype B-ADA5, TZM-bl, 48 h
Summary of the method: (§1)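 TZM-bl cells were seeded at 1 × 10^4 per well and incubated overnight at 37 °C in 5% CO2. Medium was then replaced with HIV-1 stock for 2 h at 37 °C, and compound concentrations giving >50% viability were added. After two days, luciferase activity was read as RLU. EC50 is the mean of two independent assays, each in duplicate. Nevirapine served as positive control.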

[2] = test system: Human immunodeficiency virus 1; experiment: Antiviral activity against X4 tropic Human immunodeficiency virus 1 subtype D-UG070 infected in human TZM-bl cells assessed as inhibition of virus-induced cytopathic effect after 2 days by luciferase assay; type: functional, organism-based; conditions: Human immunodeficiency virus 1, subtype D-UG070, TZM-bl, 48 h; summary of the method: as §1
[3] = Selectivity index, ratio of CC50 for human TZM-bl cells to EC50 for R5 tropic Human immunodeficiency virus 1 subtype B-ADA5; type: toxicity, cell-based; conditions: read-out: Ratio CC50/EC50
Summary of the method: (§2)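 Selectivity index is CC50/EC50. […] EC50 came from the 2-day luciferase (RLU) readout in HIV-1-infected TZM-bl cells (mean of two assays).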

[4] = Selectivity index, ratio of CC50 for human TZM-bl cells to EC50 for X4 tropic Human immunodeficiency virus 1 subtype D-UG070; type: toxicity, cell-based; conditions: read-out: Ratio CC50/EC50; summary of the method: as §2
[5] = Cytotoxicity in human TZM-bl cells assessed as cell viability after 48 hrs by MTT assay; type: cell-based
Summary of the method: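 TZM-bl (JC53BL-13) cells were seeded at 1 × 10^4 per well and incubated overnight at 37 °C in 5% CO2. Medium was replaced with a twofold dilution series of compound for 48 h, and viability was read by MTT absorbance. CC50 (50% cytotoxic concentration) is the mean of three independent assays, each in quadruplicate.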

[6] = Selectivity index, ratio of CC50 for human TZM-bl cells to EC50 for R5 tropic Human immunodeficiency virus 1 subtype C-VB59; type: toxicity, cell-based; conditions: read-out: Ratio CC50/EC50; summary of the method: as §2
[7] = Selectivity index, ratio of CC50 for human TZM-bl cells to EC50 for X4 tropic Human immunodeficiency virus 1 subtype B-3B; type: cell-based; conditions: read-out: Ratio CC50/EC50; summary of the method: as §2
[8] = test system: Human immunodeficiency virus 1; experiment: Antiviral activity against R5 tropic Human immunodeficiency virus 1 subtype C-VB59 infected in human TZM-bl cells assessed as inhibition of virus-induced cytopathic effect after 2 days by luciferase assay; type: functional, organism-based; conditions: Human immunodeficiency virus 1, subtype C-VB59, TZM-bl, 48 h; summary of the method: as §1
[9] = test system: Human immunodeficiency virus 1; experiment: Antiviral activity against X4 tropic Human immunodeficiency virus 1 subtype B-3B infected in human TZM-bl cells assessed as inhibition of virus-induced cytopathic effect after 2 days by luciferase assay; type: functional, organism-based; conditions: 48 h; summary of the method: as §1
[10] = biological target: Human immunodeficiency virus type 1 reverse transcriptase (Human immunodeficiency virus 1) (UniProt Q72547); experiment: Inhibition of biotin-dNTP labeled HIV-1 reverse transcriptase using ABST as substrate at 100 ug/ml after 1 hr by ELISA
Summary of the method: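 ELISA-format RT assay. Template/primer, biotin- and DIG-labelled dNTPs and RT enzyme in lysis buffer were incubated 1 h at 37 °C. The product was captured on streptavidin, detected with anti-DIG-peroxidase and ABTS substrate, and absorbance read at 405 nm. Activity is reported as percent inhibition of RT.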

SMILES | EC50 [1] [µg/mL] | EC50 [2] [µg/mL] | EC50 [8] [µg/mL] | EC50 [9] [µg/mL] | inhibition [10] [%] | selectivity ratio [3] | selectivity ratio [4] | CC50 at 48 h [5] [µg/mL] | selectivity ratio [6] | selectivity ratio [7]
Cc1cccc(N2C(=O)CSC2c2c(Cl)cncc2Cl)n1 (stereo not drawn) | 1.64 (≈ 4.82 µM) | 3.1 (≈ 9.11 µM) | 1.95 (≈ 5.73 µM) | 0.65 (≈ 1.91 µM) | 84.1 | 27.4 | 14.5 | 45 (≈ 132 µM) | 23.1 | 69.8
Cc1cc(N2C(=O)CSC2c2c(Cl)cncc2Cl)nc(C)c1Br (stereo not drawn) | 4.8 (≈ 11.1 µM) |  |  | 1.5 (≈ 3.46 µM) | 57.4 | 3.2 |  | 15.6 (≈ 36 µM) |  | 10.4
Cc1cc(C)nc(N2C(=O)CSC2c2c(Cl)cncc2Cl)c1 (stereo not drawn) | 0.31 (≈ 0.875 µM) | 1.55 (≈ 4.38 µM) | 1.1 (≈ 3.11 µM) | 0.8 (≈ 2.26 µM) | 85.3 | 120 | 24.1 | 37.3 (≈ 105 µM) | 33.9 | 46.6
Cc1nc(N2C(=O)CSC2c2c(Br)cncc2Br)ccc1Br (stereo not drawn) | 2.52 (≈ 4.96 µM) |  |  | 6.09 (≈ 12 µM) | 75.9 | 10.7 |  | 26.9 (≈ 52.9 µM) |  | 4.4
Cc1ccnc2c1NC(=O)c1cccnc1N2C1CC1 [NEVIRAPINE] | 0.05 (≈ 0.188 µM) | 0.05 (≈ 0.188 µM) | 0.05 (≈ 0.188 µM) | 0.05 (≈ 0.188 µM) |  | 1520 | 1520 | 76.1 (≈ 286 µM) | 1520 | 1520
Cc1cc(N2C(=O)CSC2c2c(Br)cncc2Br)nc(C)c1Br (stereo not drawn) |  |  |  |  | 62 |  |  |  |  | 
Cc1cc(C)nc(N2C(=O)CSC2c2c(Br)cncc2Br)c1 (stereo not drawn) | 1.21 (≈ 2.73 µM) | 2.1 (≈ 4.74 µM) | 1.59 (≈ 3.59 µM) | 1.41 (≈ 3.18 µM) | 62.8 | 41.1 | 23.7 | 49.8 (≈ 112 µM) | 31.3 | 35.3
Cc1nc(N2C(=O)CSC2c2c(Cl)cncc2Cl)ccc1Br (stereo not drawn) | 2.17 (≈ 5.18 µM) | 8.45 (≈ 20.2 µM) | 6.5 (≈ 15.5 µM) | 6.18 (≈ 14.7 µM) | 76.6 | 30.7 | 7.89 | 66.7 (≈ 159 µM) | 10.3 | 10.8

Continued, in another order:

EC50 [1] [µg/mL] | EC50 [2] [µg/mL] | EC50 [8] [µg/mL] | EC50 [9] [µg/mL] | inhibition [10] [%] | SMILES | selectivity ratio [3] | selectivity ratio [4] | CC50 at 48 h [5] [µg/mL] | selectivity ratio [6] | selectivity ratio [7]
1.26 (≈ 3.23 µM) | 1.8 (≈ 4.61 µM) | 0.65 (≈ 1.67 µM) | 0.93 (≈ 2.38 µM) | 76.5 | CSc1nc(Cl)cc(N2C(=O)CSC2c2c(F)cccc2Cl)n1 (stereo not drawn) | 21.4 | 15 | 27 (≈ 69.2 µM) | 41.5 | 29
2.58 (≈ 7.62 µM) |  |  | 2.97 (≈ 8.78 µM) | 71.5 | CC(C)(C)c1cc(N2C(=O)CSC2c2c(F)cccc2F)no1 (stereo not drawn) | 18 |  | 45.9 (≈ 136 µM) |  | 15.5
1.06 (≈ 3.39 µM) | 0.75 (≈ 2.4 µM) | 0.68 (≈ 2.17 µM) | 0.67 (≈ 2.14 µM) | 95.5 | Cc1cc(N2C(=O)CSC2c2c(F)cccc2Cl)no1 (stereo not drawn) | 36.3 | 51.3 | 38.5 (≈ 123 µM) | 56.6 | 57.4
4.11 (≈ 9.58 µM) | 5.55 (≈ 12.9 µM) | 2.24 (≈ 5.22 µM) | 2.22 (≈ 5.17 µM) | 77.6 | Cc1cccc(N2C(=O)CSC2c2c(Br)cncc2Br)n1 (stereo not drawn) | 6.5 | 4.8 | 26.7 (≈ 62.2 µM) | 11.9 | 12
0.85 (≈ 1.97 µM) | 0.29 (≈ 0.671 µM) | 0.35 (≈ 0.81 µM) | 1.04 (≈ 2.41 µM) | 60.7 | Cc1cc(N2C(=O)CSC2c2c(Cl)cccc2Cl)nc(C)c1Br (stereo not drawn) | 2.9 | 8.6 | 2.5 (≈ 5.78 µM) | 7.1 | 2.4
0.12 (≈ 0.289 µM) | 0.1 (≈ 0.241 µM) | 0.07 (≈ 0.168 µM) | 0.09 (≈ 0.216 µM) | 91.2 | Cc1cc(N2C(=O)CSC2c2c(F)cccc2Cl)nc(C)c1Br (stereo not drawn) | 335 | 402 | 40.2 (≈ 96.7 µM) | 574 | 447
2.4 (≈ 6.46 µM) | 1.76 (≈ 4.74 µM) | 1.8 (≈ 4.85 µM) | 1.49 (≈ 4.01 µM) | 50.4 | CC(C)(C)c1cc(N2C(=O)CSC2c2c(Cl)cccc2Cl)no1 (stereo not drawn) | 20 | 27.5 | 48.5 (≈ 131 µM) | 26.9 | 32.6
3.07 (≈ 8.65 µM) | 1.6 (≈ 4.51 µM) | 2.5 (≈ 7.05 µM) | 1.95 (≈ 5.5 µM) | 51.1 | CC(C)(C)c1cc(N2C(=O)CSC2c2c(F)cccc2Cl)no1 (stereo not drawn) | 13.2 | 24.4 | 40.7 (≈ 115 µM) | 16.2 | 20.8
1.34 (≈ 4.52 µM) | 1.9 (≈ 6.41 µM) | 1.45 (≈ 4.89 µM) | 1.01 (≈ 3.41 µM) | 98.1 | Cc1cc(N2C(=O)CSC2c2c(F)cccc2F)no1 (stereo not drawn) | 46.8 | 33 | 62.7 (≈ 212 µM) | 43.2 | 62
0.65 (≈ 1.97 µM) | 0.5 (≈ 1.52 µM) | 0.35 (≈ 1.06 µM) | 0.35 (≈ 1.06 µM) | 75.4 | Cc1cc(N2C(=O)CSC2c2c(Cl)cccc2Cl)no1 (stereo not drawn) | 62.3 | 81 | 40.5 (≈ 123 µM) | 116 | 116

Reference: ChEMBL document CHEMBL1914449, “Lead optimization at C-2 and N-3 positions of thiazolidin-4-ones as HIV-1 non-nucleoside reverse transcriptase inhibitors” (Bioorg Med Chem, 2011)
